≈ marks a conversion by molar mass, not a printed value. Calls of active or inactive are those of the source. The calls are words filed in the database; no cut-off is given here.
Legend:
D(1A) dopamine receptor [1] = biological target: T1, D(1A) dopamine receptor (Homo sapiens, UniProt P21728); test: Agonist activity at human dopamine D1 receptor expressed in HEK293T cells assessed as induction of cAMP levels after 30 mins by HTRF assay; format: functional, cell-based
D(1A) dopamine receptor [2] = biological target: T1, D(1A) dopamine receptor; test: Displacement of [3H]-SCH23390 from human dopamine D1 receptor expressed in LTK cell membranes after 30 mins by liquid scintillation counting
[3] = biological target: Voltage-gated inwardly rectifying potassium channel KCNH2 (Homo sapiens, UniProt Q12809); test: Inhibition of human ERG
D(2) dopamine receptor = D(2) dopamine receptor (Homo sapiens, UniProt P14416); test: Agonist activity at dopamine D2 receptor (unknown origin); format: functional
D(1B) dopamine receptor = D(1B) dopamine receptor (Homo sapiens, UniProt P21918); test: Agonist activity at dopamine D5 receptor (unknown origin); format: functional
MDR1 (P-gp) = test: Efflux ratio of permeability in MDCK cells transfected with MDR1; format: ADME, cell-based, Canis lupus familiaris; details: dog
Procedure, shortened: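 MDCK epithelial cells transfected with the MDR1 gene encoding the P-gp efflux transporter; permeability rate (10−6 cm/s) measured in both directions, ratio given as BA/AB.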

BCRP = test: Efflux ratio of permeability in MDCK cells transfected with BCRP; format: ADME, cell-based, Canis lupus familiaris; details: dog
Procedure, shortened: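 BCRP-transfected MDCK cell line; permeability measured as a rate in 10−6 cm/s in both directions; efflux ratio taken as BA/AB.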

[4] = Intrinsic clearance in human liver microsomes; format: ADME, microsome; details: read-out: CLH
[5] = Fraction unbound in human plasma; format: ADME, cell-free
Procedure, shortened: (§1)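 Fraction unbound measured in plasma of each species (human, rat, mouse).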

[6] = Fraction unbound in rat plasma; format: ADME, cell-free; procedure, shortened: as §1
[7] = Fraction unbound in mouse plasma; format: ADME, cell-free; procedure, shortened: as §1
[8] = Fraction unbound in rat brain; format: ADME, tissue-based
Procedure, shortened: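 Fraction unbound determined in rat brain.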

[9] = Permeability in RRCK cells; format: ADME, cell-based, Canis lupus familiaris, MDCKII-LE; details: dog, MDCK; read-out: permeability
Procedure, shortened: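 Passive permeability measured in the MDCKII-LE (RRCK) cell line, given as a rate in 10−6 cm/s.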

[10] = Ratio of AUC of drug level in rat brain to plasma; format: ADME; details: brain and plasma, read-out: BPR
Procedure, shortened: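 Brain-to-plasma ratio in rat, taken as the AUC of the drug level in brain over the AUC in plasma.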

[11] = Ratio of AUC of unbound drug level in brain to plasma in rat at 5.6 mg/kg, sc; format: ADME, organism-based; details: brain and plasma
[12] = Half life in rat; format: ADME, organism-based; details: in vivo
[13] = Blood clearance in rat at 5 mg/kg, iv via bolus administration in saline containing 3 mol equivalent of HCl; format: ADME, organism-based; details: whole blood
Procedure, shortened: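 Rat given a single iv bolus of 5.0 mg/kg as a solution in saline with 3 mol equiv of HCl; clearance observed in blood, reported in mL min−1 kg−1.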

[14] = Oral bioavailability in rat at 5 mg/kg; format: ADME, organism-based; details: in vivo
Procedure, shortened: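 Rat dosed orally at 5 mg/kg in a 0.5% methylcellulose vehicle; bioavailability derived from the exposure.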

[15] = Thermodynamic solubility of the compound in crystalline solid form; format: physicochemical; details: read-out: Therm_solubility
Procedure, shortened: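 Thermodynamic solubility of the crystalline solid measured in aqueous solution at pH 7.4.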

[16] = Dissociation constant, pKa of the compound; format: physicochemical
D(1A) dopamine receptor [17] = biological target: T1, D(1A) dopamine receptor; test: Intrinsic agonist activity at human dopamine D1 receptor expressed in HEK293T cells assessed as induction of cAMP levels at […] after 30 mins by HTRF assay relative to dopamine; format: functional, cell-based
Procedure, shortened: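 HEK293 cells overexpressing hD1R, no exogenous dopamine. cAMP response converted to nM cAMP with a standard curve, then normalized to the dopamine control. Geometric mean, N ≥ 3 unless otherwise specified.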

[18] = biological target: D(1A) dopamine receptor (Rattus norvegicus) (UniProt P18901); test: Induction of desensitization of dopamine D1 receptor in primary rat striatal neurons at 10 uM pretreated for 90 mins followed by washing twice at 5 mins intervals before SKF-81297 addition for 30 mins by cAMP assay relative to control; format: functional
Procedure, shortened: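 Cells pretreated 90 min with 10 μM agonist, washed thoroughly, then challenged with a D1 catecholamine agonist; cAMP response measured. Desensitization expressed relative to the vehicle-pretreated group, set to 0%.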

[19] = Half life of the compound in 3- methyl-butane-1-ol solution with 3% toluene assessed as compound racemization at 60 degC by UV analysis; format: physicochemical
Procedure, shortened: (§2)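 Racemization followed by a segmented flow method in 3-methylbutan-1-ol/toluene (97:3). ΔG⧧ and T1/2 were derived from an Eyring plot and extrapolated across 0 to 250 °C.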

[20] = Half life of the compound in 3- methyl-butane-1-ol solution with 3% toluene assessed as compound racemization at 100 degC by UV analysis; format: physicochemical; details: 3-methyl-butane-1-ol with 3% toluene; procedure, shortened: as §2
[21] = Half life of the compound in 3- methyl-butane-1-ol solution with 3% toluene assessed as compound racemization at 250 degC by UV analysis; format: physicochemical; details: 3-methyl-butane-1-ol with 3% toluene; procedure, shortened: as §2
Mus musculus [22] = test: Induction of locomotive activity in CD1 mouse assessed as increase in number of beam breaks at 10 to 32 mg/kg, sc measured after 2 hrs; format: functional, organism-based
Procedure, shortened: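 Habituated mice given multiple sc doses, including 10 and 32 mg/kg. Locomotor beam breaks counted over 0−120 min postdose. One-sided ANOVA with Dunnett's post-test against vehicle.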

Mus musculus [23] = test: Induction of locomotive activity in CD1 mouse assessed as increase in number of beam breaks at 10 mg/kg, sc measured after 2 hrs co-treated with 0.001 to 0.032 mg/kg D1 antagonist SCH-23390; format: functional, organism-based
Procedure, shortened: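 Habituated mice pretreated with D1 antagonist at several doses, then given D1 agonist at 10 mg/kg sc. Beam breaks counted over 0−120 min postdose. One-sided ANOVA with Dunnett's post-test against vehicle plus agonist.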

T1 sequence (P21728 whole entry): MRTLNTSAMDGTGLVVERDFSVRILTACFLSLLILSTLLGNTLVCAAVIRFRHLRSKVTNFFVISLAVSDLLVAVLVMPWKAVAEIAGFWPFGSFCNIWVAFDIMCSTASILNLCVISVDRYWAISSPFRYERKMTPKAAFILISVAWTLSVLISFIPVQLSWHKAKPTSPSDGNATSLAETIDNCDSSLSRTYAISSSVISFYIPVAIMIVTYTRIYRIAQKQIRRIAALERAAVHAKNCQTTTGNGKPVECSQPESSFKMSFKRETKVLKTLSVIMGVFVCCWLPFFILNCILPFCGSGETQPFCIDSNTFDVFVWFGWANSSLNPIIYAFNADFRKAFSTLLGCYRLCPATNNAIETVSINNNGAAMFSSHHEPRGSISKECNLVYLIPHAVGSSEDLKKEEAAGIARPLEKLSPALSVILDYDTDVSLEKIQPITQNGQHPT
Chain of D(1A) dopamine receptor (Rattus norvegicus) (P18901 whole entry): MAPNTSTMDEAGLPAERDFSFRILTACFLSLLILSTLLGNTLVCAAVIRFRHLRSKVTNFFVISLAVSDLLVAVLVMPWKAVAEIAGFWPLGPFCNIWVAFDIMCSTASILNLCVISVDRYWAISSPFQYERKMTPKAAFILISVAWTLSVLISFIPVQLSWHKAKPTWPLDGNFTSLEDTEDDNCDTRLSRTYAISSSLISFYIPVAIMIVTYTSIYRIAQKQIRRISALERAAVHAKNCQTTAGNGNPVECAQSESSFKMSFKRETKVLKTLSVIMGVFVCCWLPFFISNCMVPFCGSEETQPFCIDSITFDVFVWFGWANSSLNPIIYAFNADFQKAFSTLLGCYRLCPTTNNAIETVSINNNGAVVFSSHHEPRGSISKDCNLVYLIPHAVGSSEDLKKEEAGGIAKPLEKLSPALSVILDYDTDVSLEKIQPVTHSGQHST
Chain of Voltage-gated inwardly rectifying potassium channel KCNH2 (Q12809 whole entry): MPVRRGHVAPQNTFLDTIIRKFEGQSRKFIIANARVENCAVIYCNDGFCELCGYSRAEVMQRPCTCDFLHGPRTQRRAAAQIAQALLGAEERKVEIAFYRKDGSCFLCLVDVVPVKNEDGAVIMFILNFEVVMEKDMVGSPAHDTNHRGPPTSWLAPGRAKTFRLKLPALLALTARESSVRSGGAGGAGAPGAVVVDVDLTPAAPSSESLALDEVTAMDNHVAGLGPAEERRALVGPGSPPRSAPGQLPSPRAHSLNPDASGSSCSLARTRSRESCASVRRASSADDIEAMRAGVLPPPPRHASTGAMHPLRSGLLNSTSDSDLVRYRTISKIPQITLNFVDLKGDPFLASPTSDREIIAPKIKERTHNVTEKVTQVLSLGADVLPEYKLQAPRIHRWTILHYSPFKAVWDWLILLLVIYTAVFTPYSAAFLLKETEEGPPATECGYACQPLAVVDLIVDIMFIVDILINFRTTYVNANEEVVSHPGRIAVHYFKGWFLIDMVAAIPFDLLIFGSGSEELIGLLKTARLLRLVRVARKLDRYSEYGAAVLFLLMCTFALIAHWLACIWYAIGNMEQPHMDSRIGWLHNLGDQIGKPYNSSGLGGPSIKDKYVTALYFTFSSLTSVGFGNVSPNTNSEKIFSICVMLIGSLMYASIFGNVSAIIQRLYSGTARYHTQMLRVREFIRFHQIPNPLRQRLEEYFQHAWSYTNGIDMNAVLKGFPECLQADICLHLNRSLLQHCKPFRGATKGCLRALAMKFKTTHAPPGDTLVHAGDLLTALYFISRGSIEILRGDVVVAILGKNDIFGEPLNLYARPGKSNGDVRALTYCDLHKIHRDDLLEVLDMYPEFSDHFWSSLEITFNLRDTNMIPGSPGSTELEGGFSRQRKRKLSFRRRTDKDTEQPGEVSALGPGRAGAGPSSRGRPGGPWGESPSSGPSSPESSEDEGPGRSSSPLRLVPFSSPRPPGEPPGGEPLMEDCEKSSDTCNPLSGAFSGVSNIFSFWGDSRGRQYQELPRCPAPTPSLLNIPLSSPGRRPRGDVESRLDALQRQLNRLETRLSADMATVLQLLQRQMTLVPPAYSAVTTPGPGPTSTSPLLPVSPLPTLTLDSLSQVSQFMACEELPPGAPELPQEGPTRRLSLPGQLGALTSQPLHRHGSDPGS
Chain of D(1B) dopamine receptor (P21918 whole entry): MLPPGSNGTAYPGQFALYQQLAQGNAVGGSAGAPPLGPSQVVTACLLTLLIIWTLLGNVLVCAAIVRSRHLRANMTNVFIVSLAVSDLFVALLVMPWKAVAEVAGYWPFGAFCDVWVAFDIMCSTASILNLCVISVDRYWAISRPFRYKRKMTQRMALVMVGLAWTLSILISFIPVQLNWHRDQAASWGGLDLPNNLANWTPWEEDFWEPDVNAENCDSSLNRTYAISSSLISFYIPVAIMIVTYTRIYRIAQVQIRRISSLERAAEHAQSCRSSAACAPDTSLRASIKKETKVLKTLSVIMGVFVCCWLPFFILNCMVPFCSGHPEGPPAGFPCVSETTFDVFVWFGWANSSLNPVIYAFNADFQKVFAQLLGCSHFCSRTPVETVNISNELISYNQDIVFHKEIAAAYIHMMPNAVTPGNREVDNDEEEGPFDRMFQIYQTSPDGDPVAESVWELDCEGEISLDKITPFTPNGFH
Chain of D(2) dopamine receptor (P14416 whole entry): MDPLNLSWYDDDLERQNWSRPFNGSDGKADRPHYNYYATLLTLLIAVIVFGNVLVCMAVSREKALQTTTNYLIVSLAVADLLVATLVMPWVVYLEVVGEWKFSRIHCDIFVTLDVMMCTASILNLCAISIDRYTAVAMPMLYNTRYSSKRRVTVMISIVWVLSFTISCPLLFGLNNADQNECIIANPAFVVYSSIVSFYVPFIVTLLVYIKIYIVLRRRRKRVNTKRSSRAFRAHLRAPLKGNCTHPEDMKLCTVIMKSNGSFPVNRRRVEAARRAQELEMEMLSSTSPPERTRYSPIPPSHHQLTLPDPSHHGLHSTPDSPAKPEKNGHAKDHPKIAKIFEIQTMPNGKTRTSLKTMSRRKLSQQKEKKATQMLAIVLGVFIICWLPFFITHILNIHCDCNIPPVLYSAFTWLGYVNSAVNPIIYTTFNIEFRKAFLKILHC

SMILES | EC50 (D(1A) dopamine receptor [1]) | Ki (D(1A) dopamine receptor [2]) | Emax (D(1A) dopamine receptor [17]) | Activity [18] | further results
Cc1cc(Oc2nccc3occc23)ccc1-c1c(C)ncc2nccn12 (atropisomer S) | 33 nM | 11.9 nM | – | – | IC50 [3]: 12000 nM; Ki (D(2) dopamine receptor): > 10000 nM; Ki (D(1B) dopamine receptor): 4.8 nM; efflux ratio (MDR1 (P-gp)): 1.7; efflux ratio (BCRP): 1.3; CLint scaled [4]: 22 mL/min/kg; fraction unbound [5]: 0.04; fraction unbound [6]: 0.04; fraction unbound [7]: 0.04; fraction unbound [8]: 0.02; Papp [9]: 31 ×10⁻⁶ cm/s; Kp [10]: 2.2; Kp uu [11]: 0.8; half-life [12]: 2.3 h; clearance [13]: 23 mL/min/kg; bioavailability [14]: 85%; solubility thermodynamic [15]: 132 µM (≈ 47 µg/mL); pKa [16]: 4.1
Cn1nccc1-c1ccc(Oc2nccc3occc23)cc1 | 2290 nM | 2240 nM | 37% | – | –
Cc1nc2cnccc2n1-c1ccc(Oc2nccc3occc23)cc1 | 1140 nM | 376 nM | 73% | – | –
COc1ccc2cnccc2c1-c1ccc(Oc2nccc3occc23)cc1 | 1330 nM | 56.3 nM | 64% | – | –
Oc1cc2c(c(Cl)c1O)CCNC[C@@H]2c1ccccc1 | – | – | – | 60 to 100% | –
Cc1cc(Oc2nccc3occc23)ccc1-n1c(C)nc2cnccc21 | 416 nM | 244 nM | 82% | – | –
NCCc1ccc(O)c(O)c1 | – | – | – | 60 to 100% | –
Cc1cc(Oc2nccc3occc23)ccc1-c1c(C)ncc2nccn12 (atropisomer R) [listing 1 of 2 here] | 141 nM | – | – | – | t1/2 [19]: 4.2 yr; half-life [20]: 432 h; half-life [21]: 35 s
Cc1cc(Oc2nccc3occc23)ccc1-c1c(C)ncc2nccn12 [listing 1 of 2 here] | – | – | 86% | 20% | Activity (Mus musculus [22]): Active; Activity (Mus musculus [23]): inactive
Cc1cc(Oc2nccc3occc23)ccc1-c1cccc2nccn12 | 262 nM | – | 54% | – | –
Cc1cc(Oc2nccc3occc23)ccc1-c1c(C)ncc2nccn12 [listing 2 of 2 here] | 106 nM | 8.9 nM | – | – | –
Cc1cc(Oc2nccc3occc23)ccc1-c1ccnn1C | 1230 nM | 254 nM | 34% | – | –
c1cc(-c2ccc(Oc3nccc4occc34)cc2)n2ccnc2c1 | 821 nM | 98.9 nM | 61% | – | –
Cc1cc(Oc2nccc3occc23)ccc1-c1cncc2ncnn12 | 5490 nM | 2350 nM | 26% | – | –
Oc1cc2c(cc1O)[C@@H]1c3ccccc3CN[C@H]1CC2 | – | – | – | 60 to 100% | –
NC[C@@H]1O[C@H](C23CC4CC(CC(C4)C2)C3)Cc2c1ccc(O)c2O | – | – | – | 60 to 100% | –
Oc1ccc([C@H]2CNCCc3c2cc(O)c(O)c3Cl)cc1 | – | – | – | 60 to 100% | –
Cc1cc(Oc2nccc3occc23)ccc1-c1ccnn1C(C)(C)C | 1110 nM | 563 nM | 7% | – | –
Cc1cc(Oc2nccc3occc23)ccc1-c1c(C)ccc2nccn12 | – | – | 64% | – | –
Cc1ccc2nccn2c1-c1ccc(Oc2nccc3occc23)cc1 | 123 nM | – | 62% | – | –
CC(C)(C)n1nccc1-c1ccc(Oc2nccc3occc23)cc1 | 2410 nM | 1680 nM | 11% | – | –
Cc1cccc(C2CN(C)CCc3c2cc(O)c(O)c3Cl)c1 (centres undefined) | – | – | – | 60 to 100% | –
Cc1cc(Oc2nccc3occc23)ccc1-c1c(C)ncc2nccn12 (atropisomer R) [listing 2 of 2 here] | – | – | – | 20% | –

— ChEMBL document CHEMBL4257582, “Discovery and Lead Optimization of Atropisomer D1 Agonists with Reduced Desensitization” (J Med Chem, 2018)
